Screening data from PubChem BioAssay.
HSF1 activator = increases HSF-1 driven luciferase reporter signal. NIH3T3-HGL HSF-1 luciferase reporter, MG132, 8 h; 100% = twice DMSO control signal. activation, % at 9 µM. hit rate 1.7% among 300,000. AID 504408;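 active means mean replicate activation of at least 50% with a set share of replicates each reaching 50%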;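 further: 0% = median of the neutral control wells and 100% = twice that signal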
core dimer inh = HCV core protein dimerization inhibition; hit rate 0.33% among 300,000; TR-FRET GST/Flag-core106 dimerization, 1536-well; AID 1899; inhibition, % at 5 µM;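 active means inhibition above the mean of all tested compounds plus 3 SD, set per screening campaign, cut at about 45% in these data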
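System: GST-tagged and Flag-tagged HCV core protein residues 1-106 / Input: core106 proteins, GST 13.5 nM and Flag 17 nM / Buffer or medium: KF-containing HEPES buffer, pH 7.45, DTT, CHAPS, BSA / Probe or stimulus: Eu-anti-GST and XL665-anti-Flag labelled anti-tag antibodies / Schedule: 4 h, 22.5 °C incubation / Technique: TR-FRET 671 and 617 nm emission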
HCV NS3 hel inh = HCV NS3 helicase inhibition | NS3 helicase DNA unwinding, Cy5 molecular beacon fluorescence | inhibition, % at 10.9 µM | hit rate 0.56% among 290,000 | AID 1800;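 active means inhibition above the mean of all tested compounds plus 3 SD, set per campaign, cut at about 35% in these data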;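 further: 0% = DMSO wells and 100% = thioflavine S control wells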
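Assay system: hepatitis C virus NS3 helicase domain fragment enzyme. Also added: annealed dual-labelled DNA beacon duplex, ATP-started. Timing: 1 h reaction at 25 °C, ATP-initiated. Technique: Cy5 fluorescence at 0 and 60 min, beacon hairpin quenching. Evaluation: % inhibition of unwinding. Replication: one well per compound.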
DNA FID counter = fluorescent intercalator displacement, NS3 helicase counter-screen; DNA fluorescent intercalator displacement, fluorescence; inhibition, % at 7.9 µM; hit rate 0.17% among 290,000; in the data active means inhibition above about 37%;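 further: 0% = vehicle and 100% = reference compound; higher means more ethidium bromide displaced from hairpin DNA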
HSF1 inh = HSF1 inhibition; activity change, negative = inhibition, % at 7.5 µM (by protocol); AID 2098; hit rate 0.77% among 300,000; NIH3T3-HGL HSE-luciferase, MG132-induced, luminescence 8 h; stronger effect = lower value;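 active means more than half of replicate wells show activity change below -50%, luminescence cut by over half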;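 further: luciferase reports HSF-1 transcriptional activity via heat shock element; 0% = median of DMSO wells and -100% = zero luminescence signal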
HSP90 refold inh = blocks HSP90-mediated luciferase refolding in reticulocyte lysate. Rabbit reticulocyte lysate, luciferase refolding luminescence, 3 h. inhibition, % at 5.6 µM. hit rate 0.91% among 290,000. AID 1789;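 active means inhibition above the screen-wide mean plus 3 SD, computed separately per campaign, cut at about 16% in these data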;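 further: 0% = DMSO wells and 100% = 60 µM geldanamycin wells; inhibitors lower the luminescence because luciferase stays unfolded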
* marks the source's active call; other numbers are inactive results; x = no result given. Sampled rows, rich in hits. Any-hit rate of the full collection: about 3.9%.

SMILES | HSF1 activator | core dimer inh | HCV NS3 hel inh | DNA FID counter | HSF1 inh | HSP90 refold inh
COc1ccc(CCNC(=O)CN(c2ccc(OC)c(OC)c2)S(C)(=O)=O)cc1OC | -72.8 | 3.7 | -2.7 | -5.9 | -65.8* | 2.6
Cn1cnnc1SCC(=O)Nc1ccc(OCc2ccccc2)cc1 | 27.2 | -5.2 | -21.1 | -11.1 | 19.5 | 5.3
Cc1nc(C)c(C(=O)N/N=C/c2cc(Br)ccc2O)s1 | 22.2 | -3.6 | -5.2 | -5.2 | 17.1 | -1.2
COc1cc(C(=O)Nc2ccc3c(c2)OCO3)ccc1OCc1c(C)noc1C | -12.8 | 12.1 | 7.3 | 3.8 | -6.2 | 2.6
Cc1nnc(SCC(=O)Nc2ccccc2)c2ccccc12 | 51.7* | -1.6 | 3.7 | -21.5 | 33.3 | 0.3
CCC(CO)n1c(SCc2cc([N+](=O)[O-])cc3c2OCOC3)nc2ccccc2c1=O (stereo unspecified) | 56.0* | 7.5 | -10.2 | -20.5 | 33.4 | 1.3
C/C=C(\C)C(=O)Nc1cccc(C2=NOC3(C2)C[C@H](C(N)=O)N(C(=O)CC#N)C3)c1 (stereo partly specified) | -10.2 | -8.4 | x | x | 0.0 | x
Cc1cccc(C(=O)NNC(=O)c2cc3cc4ccccc4nc3s2)c1 | x | 25.4 | -0.1 | -0.9 | x | 0.7
Cc1ccc(C)c(/C=C(\C(=O)O)c2ccc(S(=O)(=O)N3CCCCC3)s2)c1 | -15.4 | 57.1* | 18.7 | -22.6 | -10.3 | 0.5
CCn1c(=O)c(C(=O)Nc2ccccc2F)c(O)c2ccccc21 | -82.0 | 10.0 | 3.1 | -1.2 | -77.8* | -0.1
Cc1ccc(SCC(=O)Nc2ccc(-c3nnc(-c4ccco4)o3)cc2)cc1 | 77.7* | 8.9 | -11.4 | -3.0 | 43.7 | -0.8
Cc1cc(C(=O)CSc2nnc(-c3cccs3)n2Cc2ccccc2)c(C)n1C | -20.1 | 16.9 | -15.8 | -26.0 | -7.7 | 0.8
O=C(Nc1ccc(N2CCOCC2)c(Cl)c1)c1cccnc1Cl | 1.7 | 8.1 | -3.4 | -3.5 | 2.3 | -2.1
Cc1ccc(-c2csc(C(C#N)=C3CCCC3)n2)cc1 | x | -0.6 | 3.4 | -3.5 | x | -4.7
Cc1cccc(NC(=O)COc2ccc(/C=C\c3[nH]c(=O)[nH]c(=O)c3[N+](=O)[O-])cc2)c1 | -15.3 | 24.0 | 22.9 | -7.9 | -3.0 | -1.3
Nc1c(C(=O)Nc2ccc3c(c2)OCCO3)nnn1CCc1ccccc1 | 5.4 | -7.3 | -4.0 | -16.1 | 3.5 | 1.7
Cc1cc(=O)[nH]c2nnc(-c3ccc(Br)cc3)n12 | -0.7 | x | 4.0 | -2.7 | 2.3 | 8.8
Cc1onc(-c2ccc(Cl)cc2Cl)c1-c1csc(N/N=C/c2ccccc2)n1 | 4.8 | 1.5 | -11.7 | -4.1 | -11.4 | 0.8
CCC(CC)c1nnc(NC(=O)c2ccc3c(c2)OCO3)s1 | 33.7 | 7.7 | -4.9 | -32.3 | 16.3 | -3.8
Cc1ccc(S(=O)(=O)Nc2ccc(C(=O)NCCCN3CCOCC3)cc2)cc1[N+](=O)[O-] | -0.6 | -2.5 | x | x | -5.2 | x
CCOP(=O)(OCC)C(C#N)=C1SCN(c2ccccc2)CS1 | -0.2 | 89.9* | 6.5 | -5.6 | -6.2 | 1.2
Nc1c(S(=O)(=O)c2ccccc2)c2nc3ccccc3nc2n1Cc1ccco1 | 13.4 | 8.2 | 18.7 | -6.6 | 8.6 | 2.0
Cc1onc(-c2ccccc2)c1NC(=O)N(CCC#N)Cc1ccccc1 | 58.3* | -2.3 | -5.4 | -7.1 | 9.0 | 3.0
Cn1nc(N)c2c(-c3ccccc3)c(C#N)c(N)nc21 | -74.6 | 2.0 | -4.3 | -4.1 | -68.7* | -2.1
Cc1ccc(C(=O)Nc2cccc(C(O)c3ccccc3)c2)cc1 (stereo unspecified) | -5.7 | 1.3 | x | x | -5.6 | x
SMILES | HSF1 activator | core dimer inh | HCV NS3 hel inh | DNA FID counter | HSF1 inh | HSP90 refold inh
CCCCNC(=O)CCCn1c(=O)c2ccccc2n(CC(=O)NCCC2=CCCCC2)c1=O | 1.3 | x | 4.9 | -28.3 | -6.3 | -0.9
Cc1noc(C)c1COC(=O)C1CCN(S(=O)(=O)c2c(Cl)cccc2Cl)CC1 | 2.2 | 2.7 | x | x | -1.0 | x
COc1ccc(C2=NN(C)C(=NCc3ccccc3)SC2)cc1 | 53.1* | -0.7 | -14.2 | 2.4 | 22.3 | -2.4
O=[N+]([O-])c1cccnc1NCCc1c[nH]c2ccccc12 | 54.3* | 8.1 | -0.6 | 2.8 | 24.0 | -6.1
O=C(Nc1ccc(-n2nncc2-c2ccco2)cc1)c1ccc(F)cc1 | 14.3 | 4.2 | 5.5 | -12.2 | 6.4 | 0.1
O=[N+]([O-])c1ccc(-c2nc(C(Cl)Cl)c3ccccc3n2)cc1 | 114.6* | -1.7 | -3.2 | 0.6 | 65.2 | -1.6
COc1cccc(OC)c1OCc1cc(C2C3CCCC=C3C(C#N)=C(N)C2(C#N)C#N)c(C)cc1C (stereo unspecified) | 2.4 | 56.3* | 34.3 | -38.2 | -8.4 | 3.5
Cc1ccc(C(=O)Cn2nnc3ccccc32)cc1C | 58.5* | 5.9 | -3.2 | -13.7 | 30.0 | 0.6
O=C1CC(/C=C/c2ccccc2)=Nc2ccccc2N1 | 16.8 | 7.1 | -11.6 | -12.1 | -1.2 | 0.6
COc1ccc(-c2cc(C(F)(F)F)nc(S(C)(=O)=O)n2)cc1 | 320.9* | 11.1 | -1.9 | -1.1 | 261.9 | 7.4
COc1cc(/C=C/[N+](=O)[O-])ccc1OC(=O)/C=C/c1ccc(F)cc1 | 70.3* | 19.9 | -1.0 | -4.8 | 60.1 | 10.2
O=C(Nc1ccc2ccccc2n1)c1ccccc1Cl | 60.8* | -6.5 | 1.2 | -8.0 | 27.7 | 15.9
COc1cc(NC(=S)NC(C)(C)C)c(OC)cc1Cl | 63.4* | -0.4 | -1.9 | -0.4 | 32.4 | 4.9
CC(C)=CCc1c(O)c(CC=C(C)C)c2c(c1O)-c1cc(O)c(O)cc1CC2 | -27.5 | -3.6 | x | x | -17.2 | x
Cc1ccc(S(=O)(=O)c2c(N)n(CCC(C)C)c3nc4ccccc4nc23)cc1 | 108.8* | 16.4 | 0.0 | -8.7 | 53.2 | 3.4
CCCCC1=CC2=C(c3ccco3)C(=O)C(C)(OC(=O)c3ccc(OC)cc3)C(=O)C2=CN1Cc1ccc2c(c1)OCO2 (stereo unspecified) | 26.6 | 55.1* | x | x | 11.7 | x
c1ccc(-c2nc(-c3ccccn3)nc(-c3ccccn3)n2)nc1 | x | 0.3 | -2.8 | -12.7 | 5.7 | -0.9
